Source: ChEMBL document CHEMBL4330094, “Potent Metabolic Sialylation Inhibitors Based on C-5-Modified Fluorinated Sialic Acids” (J Med Chem, 2019)
pEC50: −log10 of the molar value. Calls of active or inactive are those of the source. The calls are words filed in the database; no cut-off is given here.

What was measured:
B16-F10 [1] = experiment: Inhibition of sialyltransferase in mouse B16-F10 cells assessed as recovery time for sialylation at 25.6 uM pretreated for 3 days followed by washing and re-seeding and measured after 6 days by biotinylated MAL2 lectin-based flow cytometry; type: cell-based
Summary of the method: (§1)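 B16-F10 cells were pretreated 3 days with 25.6 or 51.2 µM compound or DMSO, washed, reseeded, and sampled daily for 6 days. They were stained with biotinylated MALII (5 µg/ml, 45-60 min, 4 °C) plus streptavidin-PE. Flow cytometry MFI was normalized to control as % lectin binding.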

B16-F10 [2] = experiment: Effect on total cell surface glycosylation in mouse B16F10 cells assessed as inhibition of biotinylated PHA-L lectin binding at 102.4 uM after 3 days by flow cytometry; type: cell-based; details: b16-f10, 72 h
Summary of the method: (§2)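 B16-F10 cells were exposed 3 days to 102.4 µM compound or DMSO. Staining used biotinylated lectins (AAL 5, PNA 5, GSL-I 1, LCA 1, PHA-L 1, PSA 1, SJA 1, WGA 1 µg/ml) in carbo-free blocking buffer with 1 mM CaCl and 1 mM MgCl for 45-60 min at 4 °C, then streptavidin-PE for 20 min at 4 °C. Flow cytometry read-out was MFI, mean ± SEM from two independent experiments.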

[3] = Inhibition of sialyltransferase in mouse 9464D cells assessed as decrease in lectin binding after 3 days by biotinylated MAL2 lectin and streptavidin-PE based flow cytometry; type: cell-based
Summary of the method: (§3)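 Each cell line was incubated 3 days with increasing compound concentrations or equivalent DMSO. Cells were stained with biotinylated MALII (5 µg/ml) in carbo-free blocking buffer with 1 mM CaCl/MgCl for 45-60 min at 4 °C, washed in PBS/1% BSA/0.02% azide, then stained with streptavidin-PE for 20 min at 4 °C. For flow cytometry, MFI was normalized to control as % lectin binding.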

B16-F10 [4] = experiment: Cytotoxicity against mouse B16F10 cells assessed as reduction in metabolic activity at 204.8 uM after 3 days by MTT assay; type: ADME, cell-based; details: b16-f10, 72 h
B16-F10 [5] = experiment: Inhibition of sialyltransferase in mouse B16-F10 cells assessed as recovery time for sialylation at 51.2 uM pretreated for 3 days followed by washing and re-seeding and measured after 6 days by biotinylated MAL2 lectin-based flow cytometry; type: cell-based; summary of the method: as §1
[6] = target: N-acylneuraminate cytidylyltransferase (Mus musculus, UniProt Q99KK2); experiment: Prodrug activation in mouse B16F10 cells assessed as CMAS-mediated CMP-SiaFR levels at 51.2 uM after 1 to 24 hrs using fluorinated compounds by reverse-phase ion pairing chromatography/triple quadrupole mass spectrometric analysis; type: cell-based
Summary of the method: (§4)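 B16-F10 cells were incubated 1, 2, 4, 8 or 24 h with 51.2 µM fluorinated analogue or DMSO. Cells were washed with ammonium carbonate buffer (pH 7.4) and snap-frozen in liquid nitrogen. Extraction was twice for 3 min with cold 40% acetonitrile/40% methanol/20% water, followed by centrifugation for 3 min and vacuum drying.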

B16-F10 [7] = experiment: Effect on total cell surface glycosylation in mouse B16F10 cells assessed as inhibition of biotinylated WGA-lectin binding at 102.4 uM after 3 days by flow cytometry; type: cell-based; details: b16-f10, 72 h; summary of the method: as §2
[8] = Inhibition of sialyltransferase in HEK293 cells assessed as decrease in lectin binding after 3 days by biotinylated MAL2 lectin and streptavidin-PE based flow cytometry; type: cell-based, Homo sapiens; summary of the method: as §3
B16-F10 [9] = experiment: Effect on total cell surface glycosylation in mouse B16F10 cells assessed as inhibition of biotinylated PSA-lectin binding at 102.4 uM after 3 days by flow cytometry; type: cell-based; details: b16-f10, 72 h; summary of the method: as §2
B16-F10 [10] = experiment: Effect on total cell surface glycosylation in mouse B16F10 cells assessed as inhibition of biotinylated SJA-lectin binding at 102.4 uM after 3 days by flow cytometry; type: cell-based; details: b16-f10, 72 h; summary of the method: as §2
B16-F10 [11] = experiment: Effect on total cell surface glycosylation in mouse B16F10 cells assessed as inhibition of biotinylated AAL-lectin binding at 102.4 uM after 3 days by flow cytometry; type: cell-based; details: b16-f10, 72 h; summary of the method: as §2
B16-F10 [12] = experiment: Effect on total cell surface glycosylation in mouse B16F10 cells assessed as inhibition of biotinylated PNA lectin binding at 102.4 uM after 3 days by flow cytometry; type: cell-based; details: b16-f10, 72 h; summary of the method: as §2
[13] = Inhibition of sialyltransferase in mouse EL4 cells assessed as decrease in lectin binding after 3 days by biotinylated MAL2 lectin and streptavidin-PE based flow cytometry; type: cell-based; summary of the method: as §3
[14] = Inhibition of sialyltransferase in mouse B16F10 cells assessed as decrease in lectin binding after 3 days by biotinylated MAL2 lectin and streptavidin-PE based flow cytometry; type: cell-based; summary of the method: as §3
B16-F10 [15] = experiment: Effect on total cell surface glycosylation in mouse B16F10 cells assessed as inhibition of biotinylated GSL1-lectin binding at 102.4 uM after 3 days by flow cytometry; type: cell-based; details: b16-f10, 72 h; summary of the method: as §2
B16-F10 [16] = experiment: Cytotoxicity against mouse B16F10 cells assessed as reduction in metabolic activity at <51.2 uM after 3 days by MTT assay; type: ADME, cell-based; details: b16-f10, 72 h
[17] = Inhibition of sialyltransferase in human THP1 cells assessed as decrease in lectin binding after 3 days by biotinylated MAL2 lectin and streptavidin-PE based flow cytometry; type: cell-based; summary of the method: as §3
[18] = Inhibition of sialyltransferase in human HeLa cells assessed as decrease in lectin binding after 3 days by biotinylated MAL2 lectin and streptavidin-PE based flow cytometry; type: cell-based; summary of the method: as §3
B16-F10 [19] = experiment: Effect on total cell surface glycosylation in mouse B16F10 cells assessed as inhibition of biotinylated LCA-lectin binding at 102.4 uM after 3 days by flow cytometry; type: cell-based; details: b16-f10, 72 h; summary of the method: as §2
B16-F10 [20] = experiment: Inhibition of sialyltransferase in mouse B16-F10 cells assessed as reduction in CMP-Sia pool at 51.2 uM after 1 to 24 hrs using fluorinated compounds by reverse-phase ion pairing chromatography/triple quadrupole mass spectrometric analysis; type: cell-based; summary of the method: as §4
B16-F10 [21] = experiment: Relative inhibitory potency, ratio of SiaFAc to compound EC50 for inhibition of sialyltransferase in mouse B16-F10 cells; type: cell-based

N-acylneuraminate cytidylyltransferase, sequence (Q99KK2 whole entry): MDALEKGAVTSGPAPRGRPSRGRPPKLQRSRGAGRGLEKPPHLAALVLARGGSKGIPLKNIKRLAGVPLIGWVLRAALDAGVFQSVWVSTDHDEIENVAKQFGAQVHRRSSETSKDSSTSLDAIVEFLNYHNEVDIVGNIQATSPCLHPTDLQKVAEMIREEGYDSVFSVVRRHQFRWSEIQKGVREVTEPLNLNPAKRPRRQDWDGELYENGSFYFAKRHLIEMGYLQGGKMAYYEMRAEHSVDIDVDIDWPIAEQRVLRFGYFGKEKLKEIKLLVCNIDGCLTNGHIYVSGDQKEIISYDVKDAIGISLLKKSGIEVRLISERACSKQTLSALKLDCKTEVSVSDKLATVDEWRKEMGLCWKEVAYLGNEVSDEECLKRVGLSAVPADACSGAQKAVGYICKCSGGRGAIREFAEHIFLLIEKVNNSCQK

| SMILES | sialylation recovery time (B16-F10 [1]) | Activity (B16-F10 [2]) | pEC50 [3] | Activity (B16-F10 [4]) | TIME (B16-F10 [5]) [h] | Drug metabolism [6] | Activity (B16-F10 [7]) | pEC50 [8] | Activity (B16-F10 [9]) | Activity (B16-F10 [10]) | Activity (B16-F10 [11]) | Activity (B16-F10 [12]) | pEC50 [13] | pEC50 [14] | Activity (B16-F10 [15]) | Activity (B16-F10 [16]) | pEC50 [17] | pEC50 [18] | Activity (B16-F10 [19]) | Ratio EC50 (B16-F10 [21]) | further results |
| --- | --- | --- | --- | --- | --- | --- | --- | --- | --- | --- | --- | --- | --- | --- | --- | --- | --- | --- | --- | --- | --- |
| CCOC(=O)N[C@H]1[C@H]([C@H](OC(C)=O)[C@@H](COC(C)=O)OC(C)=O)OC(OC(C)=O)(C(=O)OC)[C@H](F)[C@@H]1OC(C)=O (some centres undefined) | Active | Non-Toxic | 5.05 | Non-Toxic | 120 to 144 | Metabolite_Detected | Non-Toxic | 5.69 | Non-Toxic | Non-Toxic | Non-Toxic | Non-Toxic | 4.38 | 5.75 | Non-Toxic | Non-Toxic | 6.35 | 5.69 | Non-Toxic | 15 | inhibition (B16-F10 [20]): Active |
| C#CCOC(=O)N[C@H]1[C@H]([C@H](OC(C)=O)[C@@H](COC(C)=O)OC(C)=O)OC(OC(C)=O)(C(=O)OC)[C@H](F)[C@@H]1OC(C)=O (some centres undefined) | Active | Non-Toxic | 4.97 | Non-Toxic | 120 to 144 | Metabolite_Detected | Non-Toxic | 5.92 | Non-Toxic | Non-Toxic | Non-Toxic | Non-Toxic | 4.29 | 6.14 | Non-Toxic | Non-Toxic | 6.38 | 5.78 | Non-Toxic | 37 | inhibition (B16-F10 [20]): Active |
| COC(=O)C1(OC(C)=O)O[C@@H]([C@H](OC(C)=O)[C@@H](COC(C)=O)OC(C)=O)[C@H](NC(C)=O)[C@@H](OC(C)=O)[C@H]1F (some centres undefined) | Active | Non-Toxic | < 3.99 | Non-Toxic | 48 to 72 | Metabolite_Detected | Non-Toxic | 4.34 | Non-Toxic | Non-Toxic | Non-Toxic | Non-Toxic | < 3.99 | 4.57 | Non-Toxic | Non-Toxic | 5.07 | 4.28 | Non-Toxic |  |  |
| C#CCCC(=O)N[C@H]1[C@H]([C@H](OC(C)=O)[C@@H](COC(C)=O)OC(C)=O)OC(OC(C)=O)(C(=O)OC)[C@H](F)[C@@H]1OC(C)=O (some centres undefined) | Active | Non-Toxic | < 3.99 | Non-Toxic | 48 to 72 | Metabolite_Detected | Non-Toxic | 4.58 | Non-Toxic | Non-Toxic | Non-Toxic | Non-Toxic | < 3.99 | 4.39 | Non-Toxic | Non-Toxic | 4.98 | 4.21 | Non-Toxic | 1 |  |
| COC(=O)N[C@H]1[C@H]([C@H](OC(C)=O)[C@@H](COC(C)=O)OC(C)=O)OC(OC(C)=O)(C(=O)OC)[C@H](F)[C@@H]1OC(C)=O (some centres undefined) | Active | Non-Toxic | 4.74 | Non-Toxic | 120 to 144 |  | Non-Toxic | 5.48 | Non-Toxic | Non-Toxic | Non-Toxic | Non-Toxic | 4.23 | 5.31 | Non-Toxic | Non-Toxic | 5.70 | 5.20 | Non-Toxic | 5 |  |
| C=CCOC(=O)N[C@H]1[C@H]([C@H](OC(C)=O)[C@@H](COC(C)=O)OC(C)=O)OC(OC(C)=O)(C(=O)OC)[C@H](F)[C@@H]1OC(C)=O (some centres undefined) | Active | Non-Toxic | 5.16 | Non-Toxic | 120 to 144 |  | Non-Toxic | 5.74 | Non-Toxic | Non-Toxic | Non-Toxic | Non-Toxic | 4.40 | 5.86 | Non-Toxic | Non-Toxic | 6.39 | 5.75 | Non-Toxic | 19 |  |
